Most compounds without a hit are left out; they make up all but 2.9% or so of the library.
CHO-K1 Ca antag: counter-screen for M1 antagonists: effect in parental CHO-K1 cells | inhibition, % at 3 µM | AID 602250 | ATP-induced calcium, Fluo-8 fluorescence | hit rate 0.6% among 360,000;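 active = inhibition above a per-plate cutoff, the plate's mean sample inhibition plus 3 SD, cut at about 24% in these data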
CHO parental Ca: ATP-evoked calcium signal inhibitors, parental CHO, primary screen, counter-screen for OX1R antagonist project, cell-based, fluorescence, Fluo-8 calcium dye; parental CHO-K1, ATP-induced calcium, Fluo-8 fluorescence; AID 463079, 2010; hit rate 0.63% among 330,000; inhibition, % at 5.6 µM;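 active = inhibition above that plate's mean sample inhibition plus 3 SD, cut at about 26% in these data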
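Measured by: calcium-sensitive Fluo-8 fluorescence / Test system: CHO parental line / Controls: ATP-challenged DMSO wells low, unchallenged DMSO wells high / Measure: % inhibition / Compound: single nominal dose of 5.6 µM per compound / Replicates: single well per compound, no replicates / Reagent: ATP as calcium-mobilizing challenge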
OX1R antag-1: antagonists of human orexin 1 receptor (OX1R); Orexin/Hypocretin receptor type 1 (Homo sapiens), O43613; OX1R-expressing cells, FRET antagonist read-out; inhibition, % at 6.6 µM; hit rate 1.8% among 330,000; in the data active = inhibition mostly above about 38%, no sharp cut-off; inactive = mostly below about 40%
Target sequence (O43613 whole entry, looked up): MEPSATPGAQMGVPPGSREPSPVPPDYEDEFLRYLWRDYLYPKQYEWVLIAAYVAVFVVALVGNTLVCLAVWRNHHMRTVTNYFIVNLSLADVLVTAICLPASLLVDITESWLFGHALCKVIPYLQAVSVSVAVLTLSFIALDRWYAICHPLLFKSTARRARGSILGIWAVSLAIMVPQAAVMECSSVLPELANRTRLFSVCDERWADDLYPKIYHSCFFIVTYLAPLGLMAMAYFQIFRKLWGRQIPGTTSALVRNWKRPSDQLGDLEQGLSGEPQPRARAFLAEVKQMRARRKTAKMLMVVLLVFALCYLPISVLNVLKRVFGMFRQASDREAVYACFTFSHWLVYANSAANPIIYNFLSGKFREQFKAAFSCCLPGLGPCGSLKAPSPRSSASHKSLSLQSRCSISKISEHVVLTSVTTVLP
M1 PAM parental: nonselective calcium activators in parental CHO-K1 cells, primary screen, counter-screen for M1 PAM project, cell-based, Fluo-8 calcium fluorescence, full deck, 1536-well | ATP EC20; 0% at ATP EC20, 100% at ATP max | activation, % at 3 µM | hit rate 0.02% among 360,000 | AID 602247, 2012;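 active = activation above the run cutoff, the mean activation of all test compounds plus 3 SD, cut at about 40% in these data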;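 note: peak over basal fluorescence ratio in a 140 s read after ATP addition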
OX1R antag-2: OX1R (HCRTR1) antagonists, primary screen, fluorescence, CHO/OX1R cells, Fluo-8 calcium, orexin A. Orexin/Hypocretin receptor type 1 (Homo sapiens), O43613. Fluo-8 calcium fluorescence. inhibition, % at 5 µM. hit rate 0.43% among 330,000;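 active = inhibition above its plate's threshold, mean inhibition of all tested compounds on the plate plus 3 SD, cut at about 37% in these data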
CHO-K1 Ca ag: counter-screen for M1 agonists: effect in parental CHO-K1 cells | Fluo-8 calcium fluorescence; scaled to maximal ATP response, vehicle zero | hit rate 0.48% among 360,000 | AID 602248, 2012 | activation, % at 3 µM; in the data active = activation above about 15%;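 note: untransfected CHO-K1 host cells lacking M1 receptor as counterscreen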
Large screens that a line does not name were inactive.

CCC1(CC)C(=N)N(C)C(=O)NC1=O	none
CCN(CC)S(=O)(=O)c1ccc(NN=C(C#N)C#N)cc1	none
COC(=O)C1=C(c2ccc(C(C)=O)cc2)C[C@@H]2CC[C@H]1N2C(=O)NCc1ccc(C(F)(F)F)cc1	CHO-K1 Ca ag 24
O=C1CC(c2cccnc2)=NN1c1ccc(Cl)cc1Cl	none
O=C(c1ccc(F)cc1)N1CCC2(CC1)OCCO2	none
Cc1cc(C=C(C#N)C#N)ccc1N1CCCC1	CHO-K1 Ca ag 16
Oc1cc(Cl)ccc1Oc1ccc(Cl)cc1Cl	CHO parental Ca 67, OX1R antag-1 45
CCC(=NCCc1c[nH]c2ccccc12)c1c(O)n(C)c(=O)n(C)c1=O	CHO-K1 Ca antag 24, CHO parental Ca 44, CHO-K1 Ca ag 16
O=c1[nH]c(=O)n(C2CCCCC2)c(O)c1/C=C/C=Nc1ccccc1	CHO-K1 Ca ag 18
CCOC(=O)C1CCCN(c2ccc([N+](=O)[O-])c3nonc23)C1 (centres undefined)	CHO-K1 Ca antag 51, CHO-K1 Ca ag 157 (no result: CHO parental Ca, OX1R antag-1, OX1R antag-2)
CCOc1ccc(-n2c(O)c(N=Nc3c(C)n(C)n(-c4ccccc4)c3=O)c(=O)[nH]c2=O)cc1	OX1R antag-1 39
Cc1c(N=Nc2c(O)[nH]c(=S)[nH]c2=O)c(=O)n(-c2ccccc2)n1C	OX1R antag-1 77
Nc1cc(N2CCNCC2)ccc1[N+](=O)[O-]	none
CCC(=NCCOc1ccc(Cl)cc1)c1c(O)n(C)c(=O)n(C)c1=O	CHO parental Ca 50, OX1R antag-2 54
Cc1[nH]c2ccc(OC(F)(F)F)cc2c1CCNCc1cccc([N+](=O)[O-])c1	CHO parental Ca 29, CHO-K1 Ca ag 35
CCOC(=O)CCCCCNC(=O)c1c(O)[nH]c(=O)[nH]c1=O	none
Clc1cccc(N2CCNCC2)c1	CHO-K1 Ca antag 26
Oc1ccc(-[n+]2c(-c3ccccc3)cc(-c3ccccc3)cc2-c2ccccc2)cc1	CHO parental Ca 44
COC(=O)C1=C(c2ccc(Cl)c(C(F)(F)F)c2)C[C@@H]2CC[C@H]1N2C(=O)NCCOc1ccccc1Cl	none
CC(=O)N1N=C(c2cccnc2)OC1c1ccccc1Cl (centres undefined)	CHO-K1 Ca ag 16
CCOC(=O)[C@]12Cc3cc(C)ccc3[C@H]1N(C(C)C)C(=O)c1ccccc12	none (no result: CHO parental Ca, OX1R antag-1, OX1R antag-2)
Cc1[nH]c2ccc(OC(F)(F)F)cc2c1CCNCc1ccc(Cl)cc1	none (no result: CHO parental Ca, OX1R antag-1, OX1R antag-2)
COC12C(COC(N)=O)C3=C(C(=O)C(C)=C(N)C3=O)N1CC1C2N1C (centres undefined)	OX1R antag-1 57
COc1cc(C)c(CNCCc2c[nH]c3ccccc23)cc1C	CHO-K1 Ca ag 16
C=CCCC1(C(C)C)C(=O)NC(=S)NC1=O	none (no result: CHO parental Ca, OX1R antag-1, OX1R antag-2)
CCN1CCN(c2ccc([N+](=O)[O-])cc2C(=O)OC)CC1	none
CCC(=NCCN1CCCCC1)c1c(O)n(C)c(=O)n(C)c1=O	none
COC(=O)C1=C(c2ccccc2OCc2ccccc2)C[C@@H]2CC[C@H]1N2C(=O)NCc1ccc([N+](=O)[O-])cc1	none
C[CH2][Hg][S]c1ccccc1C(=O)O	CHO parental Ca 73, OX1R antag-2 89
COc1cccc(-n2c(/C=C/c3ccc(O)c(O)c3)nc3ccccc3c2=O)c1	CHO-K1 Ca antag 25
O=C1NCN(c2ccccc2)C12CCN(C(CCc1ccccc1)c1nnnn1C1CCCC1)CC2 (centres undefined)	none (no result: CHO parental Ca, OX1R antag-1, OX1R antag-2)
O=C(O)COc1ccc(Cl)cc1Cl	none
O=C1C2CC(CN3CCCCC23)C2CCCCN12 (centres undefined)	none (no result: CHO parental Ca, OX1R antag-1, OX1R antag-2)
CCN1C(=O)CC(c2cccnc2)=Nc2ccccc21	none
CCCc1cc(=O)oc2cc(OCC(=O)N3CCC(C(=O)O)(c4ccccc4)CC3)ccc12	CHO-K1 Ca antag 25
CC(C)COC(=O)c1ccccc1C(=O)OCC(C)C	none
CC(C)NC1C2CCC(CC2)C1(O)c1ccc(Cl)c(Cl)c1 (centres undefined)	none (no result: CHO parental Ca, OX1R antag-1, OX1R antag-2)
O=C1NC(=O)N(c2ccccc2F)C(=O)/C1=C/c1ccc(Sc2nc3ccccc3[nH]2)o1	CHO-K1 Ca ag 16
Cc1cc(C)n(-c2ccc(NN=C(C#N)C#N)cc2)n1	CHO-K1 Ca ag 21
Cc1c(C(=O)c2cccc3ccccc23)c2cccc3c2n1[C@H](CN1CCOCC1)CO3	none
O=C1NC(=O)N(c2cccc(Cl)c2)C(=O)/C1=C\c1ccc(Sc2nc3ccccc3[nH]2)o1	CHO parental Ca 39, OX1R antag-2 62, CHO-K1 Ca ag 27
CC1CN=C(NCCc2ccccc2)S1 (centres undefined)	none
CCOP(=O)(OCC)C(NC(=O)c1ccccc1)C(Cl)(Cl)Cl (centres undefined)	CHO-K1 Ca antag 24
CCOC(=O)CNC(=O)N1Cc2cc(-c3cccc(F)c3)ccc2-n2nncc2C1	none (no result: CHO parental Ca, OX1R antag-1, OX1R antag-2)
CCCCCCC(=O)N/N=C/c1c(O)n(CCc2ccccc2)c(=O)[nH]c1=O	none
CCOc1cccc(CNCCc2c(C)[nH]c3ccc(OC(F)(F)F)cc23)c1O	CHO-K1 Ca antag 53, CHO parental Ca 85, OX1R antag-2 55, CHO-K1 Ca ag 37
O=c1c2ccccc2nc(/C=C/c2ccc3c(c2)OCO3)n1-c1cccc(O)c1	CHO-K1 Ca antag 26
COc1ccc(CNCCc2ccccc2F)c(OC)c1C	none
CCCc1cc(=O)oc2cc(OCC(=O)N3C[C@H]4C[C@@H](C3)c3cccc(=O)n3C4)ccc12	none
N#CC(C#N)=NNc1ccc(-n2ccc(C(F)(F)F)n2)cc1	CHO parental Ca 50, OX1R antag-1 61, OX1R antag-2 53
COC(=O)c1ccc(N2CCN(C)CC2)c([N+](=O)[O-])c1	OX1R antag-1 44, CHO-K1 Ca ag 19
Nc1nonc1C(=O)N/N=C/c1ccc([N+](=O)[O-])o1	OX1R antag-1 75
Cn1c(=O)[nH]c2nncnc2c1=O	OX1R antag-1 70
O=C(Nc1ccc(C(=O)O)cc1)Oc1ccc(N(CCCl)CCCl)cc1	none (no result: CHO parental Ca, OX1R antag-1, OX1R antag-2)
O=C(O)C(O)(c1ccc(Cl)cc1)C1(O)CCCC1 (centres undefined)	none (no result: CHO parental Ca, OX1R antag-1, OX1R antag-2)
CCOP(=O)(OCC)C(NC(=O)C(C)C)C(Cl)(Cl)Cl (centres undefined)	none
N#CC(C#N)=Cc1ccc(N2CCOCC2)cc1	none
CC[n+]1c(/C=C/C=C/c2ccc(N(C)C)cc2)sc2ccccc21	CHO-K1 Ca antag 34, CHO parental Ca 33, OX1R antag-1 75
COC(=O)C1=C(c2ccccc2OCc2ccccc2)C[C@@H]2CC[C@H]1N2C(=O)NCc1cccc(F)c1	OX1R antag-1 41
O=C1N(c2nncs2)CCN1[N+](=O)[O-]	none

Screens as filed in PubChem.
